Experimental data taken from ChEMBL document CHEMBL3351398, “Discovery of a Potent and Selective DGAT1 Inhibitor with a Piperidinyl-oxy-cyclohexanecarboxylic Acid Moiety” (ACS Med Chem Lett, 2014).
Values after ≈ are worked out from the molar mass of the structure shown.

Legend:
[1] = target: T1, Diacylglycerol O-acyltransferase 1 (Mus musculus, UniProt Q9Z2A7); test: Inhibition of mouse DGAT1
T1 sequence (Q9Z2A7 whole entry): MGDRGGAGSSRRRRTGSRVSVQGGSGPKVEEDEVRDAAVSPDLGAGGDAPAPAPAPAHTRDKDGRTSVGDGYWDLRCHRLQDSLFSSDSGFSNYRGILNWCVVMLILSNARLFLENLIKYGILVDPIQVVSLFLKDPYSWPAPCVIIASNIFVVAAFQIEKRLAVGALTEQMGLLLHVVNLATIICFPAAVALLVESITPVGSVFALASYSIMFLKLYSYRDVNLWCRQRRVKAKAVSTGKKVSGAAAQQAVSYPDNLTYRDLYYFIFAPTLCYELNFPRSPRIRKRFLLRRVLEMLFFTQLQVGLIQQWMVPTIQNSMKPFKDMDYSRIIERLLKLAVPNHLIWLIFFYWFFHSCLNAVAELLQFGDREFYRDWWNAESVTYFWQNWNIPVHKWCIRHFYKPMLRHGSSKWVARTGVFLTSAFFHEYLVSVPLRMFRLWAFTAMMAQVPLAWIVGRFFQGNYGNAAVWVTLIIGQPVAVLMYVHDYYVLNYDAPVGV

Adenosine receptor A2a = Adenosine receptor A2a (Homo sapiens, UniProt P29274); test: Binding affinity to human A2A receptor
Adenosine receptor A2a, sequence (P29274 whole entry): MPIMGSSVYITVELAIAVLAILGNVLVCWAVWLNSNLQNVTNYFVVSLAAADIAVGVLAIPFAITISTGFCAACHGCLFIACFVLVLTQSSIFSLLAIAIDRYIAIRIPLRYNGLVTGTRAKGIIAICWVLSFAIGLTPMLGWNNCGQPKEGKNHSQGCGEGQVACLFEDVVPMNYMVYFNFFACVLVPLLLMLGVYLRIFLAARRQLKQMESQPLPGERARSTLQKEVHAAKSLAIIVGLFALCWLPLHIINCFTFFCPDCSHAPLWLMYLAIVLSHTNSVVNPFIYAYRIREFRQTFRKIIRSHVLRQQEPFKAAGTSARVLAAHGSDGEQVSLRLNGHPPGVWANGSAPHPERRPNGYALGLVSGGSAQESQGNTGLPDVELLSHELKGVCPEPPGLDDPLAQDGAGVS
Procedure, shortened: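 Recombinant human A2A receptor was tested in an in-house radioligand competition binding assay. The value is reported as Ki.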

Rattus norvegicus = test: Inhibition of plasma triglyceride accumulation in Sprague-Dawley rat at 1 mg/kg, po dosed 2 hrs before lipid challenge and measured at 18 hrs by lipid tolerance test; assay type: functional
Procedure, shortened: (§1)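 Rat lipid tolerance test at oral doses of 1 and 3 mpk. Reduction of lipid excursion was normalized to a reference DGAT1 inhibitor given at 10 mpk, set as 100%. Plasma drug levels were the parent and its cis isomer combined, measured 4 h after oral dosing.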

[2] = target: Voltage-gated inwardly rectifying potassium channel KCNH2 (Homo sapiens, UniProt Q12809); test: Displacement of radiolabeled MK499 from human ERG
Voltage-gated inwardly rectifying potassium channel KCNH2, sequence (Q12809 whole entry): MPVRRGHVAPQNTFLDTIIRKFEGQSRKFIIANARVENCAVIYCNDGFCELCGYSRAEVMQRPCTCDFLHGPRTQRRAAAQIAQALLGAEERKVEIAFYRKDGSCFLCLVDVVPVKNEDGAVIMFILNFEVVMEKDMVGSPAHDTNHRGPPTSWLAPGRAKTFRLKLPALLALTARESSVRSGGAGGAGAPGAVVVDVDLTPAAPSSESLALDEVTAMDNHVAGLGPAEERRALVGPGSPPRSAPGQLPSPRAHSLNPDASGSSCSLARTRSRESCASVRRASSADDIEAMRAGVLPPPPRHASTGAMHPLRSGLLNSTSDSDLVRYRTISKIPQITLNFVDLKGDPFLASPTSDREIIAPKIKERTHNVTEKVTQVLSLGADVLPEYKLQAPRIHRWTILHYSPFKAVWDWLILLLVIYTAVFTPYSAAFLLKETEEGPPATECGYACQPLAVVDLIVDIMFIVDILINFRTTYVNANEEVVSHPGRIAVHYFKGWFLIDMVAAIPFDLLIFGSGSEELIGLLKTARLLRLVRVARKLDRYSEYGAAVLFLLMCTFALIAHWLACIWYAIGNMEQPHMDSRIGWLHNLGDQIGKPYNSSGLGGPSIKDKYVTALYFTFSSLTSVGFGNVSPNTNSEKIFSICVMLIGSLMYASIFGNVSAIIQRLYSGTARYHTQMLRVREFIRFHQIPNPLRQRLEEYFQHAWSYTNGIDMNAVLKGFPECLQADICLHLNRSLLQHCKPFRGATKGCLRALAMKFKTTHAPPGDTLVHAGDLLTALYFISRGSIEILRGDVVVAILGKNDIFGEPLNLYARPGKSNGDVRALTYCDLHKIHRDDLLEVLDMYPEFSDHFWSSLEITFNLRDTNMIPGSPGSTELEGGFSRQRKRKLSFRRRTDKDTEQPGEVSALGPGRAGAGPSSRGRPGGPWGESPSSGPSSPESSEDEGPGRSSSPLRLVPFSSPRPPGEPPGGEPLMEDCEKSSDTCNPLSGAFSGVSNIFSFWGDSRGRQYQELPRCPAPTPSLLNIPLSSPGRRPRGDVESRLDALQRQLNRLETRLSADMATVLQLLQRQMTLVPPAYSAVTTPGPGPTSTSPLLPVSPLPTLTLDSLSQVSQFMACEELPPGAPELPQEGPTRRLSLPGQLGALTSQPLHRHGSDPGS
Procedure, shortened: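 hERG off-target activity was measured in a competitive binding assay against radiolabeled MK-499. The value is reported as Ki.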

[3] = Solubility in PBS buffer at pH 7; assay type: physicochemical
Procedure, shortened: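 High-throughput solubility test in PBS buffer at pH 2 and at pH 7. Free form and salt forms (TFA, formate, ammonium) were tested separately.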

[4] = Unbound fraction in human plasma; assay type: ADME, cell-free
[5] = Plasma concentration in Sprague-Dawley rat at 1 mg/kg, po dosed 2 hrs before lipid challenge and measured at 4 hrs by lipid tolerance test; assay type: ADME, organism-based; parameters: dose 1 mg/kg, route oral; procedure, shortened: as §1
[6] = Plasma concentration in Sprague-Dawley rat at 3 mg/kg, po dosed 2 hrs before lipid challenge and measured at 4 hrs by lipid tolerance test; assay type: ADME, organism-based; parameters: dose 3 mg/kg, route oral; procedure, shortened: as §1
Salmonella typhimurium [7] = test: Induction of mutagenicity in Salmonella typhimurium TA1535 assessed as increase in number of revertants in absence of metabolic activation; assay type: toxicity, organism-based; conditions: salmonella enterica subsp. enterica serovar typhimurium
Procedure, shortened: (§2)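 Microbial reverse-mutation (Ames) test in strains TA1535, TA98 and TA100, with and without metabolic activation. The concentration range was 30 to 5000 μg/plate. A positive call required a 2-fold or greater increase in revertants relative to the solvent control.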

Salmonella typhimurium [8] = test: Induction of mutagenicity in Salmonella typhimurium TA98 assessed as increase in number of revertants in presence of metabolic activation; assay type: toxicity, organism-based; conditions: salmonella enterica subsp. enterica serovar typhimurium; procedure, shortened: as §2
Salmonella typhimurium [9] = test: Induction of mutagenicity in Salmonella typhimurium TA98 assessed as increase in number of revertants in absence of metabolic activation; assay type: toxicity, organism-based; conditions: salmonella enterica subsp. enterica serovar typhimurium; procedure, shortened: as §2
Salmonella typhimurium [10] = test: Induction of mutagenicity in Salmonella typhimurium TA100 assessed as increase in number of revertants in absence of metabolic activation; assay type: toxicity, organism-based; conditions: salmonella enterica subsp. enterica serovar typhimurium; procedure, shortened: as §2
[11] = Oral bioavailability in Sprague-Dawley rat at 2 mg/kg; assay type: ADME, organism-based; conditions: in vivo
[12] = Clearance in Sprague-Dawley rat at 1 mg/kg, iv or 2 mg/kg, po; assay type: ADME, organism-based; conditions: in vivo
[13] = Volume of distribution at steady state in Sprague-Dawley rat at 1 mg/kg, iv or 2 mg/kg, po; assay type: ADME, organism-based; conditions: in vivo, read-out: Vdss
Procedure, shortened: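 Sprague–Dawley rats were dosed as a solution in EtOH/PEG400/water (10:50:40), 1 mg/kg iv and 2 mg/kg po. Pharmacokinetic parameters were derived from these dosings.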

[14] = Oral bioavailability in Beagle dog at 4 mg/kg; assay type: ADME, organism-based, Canis lupus familiaris; conditions: in vivo
Procedure, shortened: (§3)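 Single-dose pharmacokinetics. Beagle dogs were dosed at 1 mg/kg iv as a solution in 30% captisol (pH 8) and at 4 mg/kg po in 0.5 methylcellulose.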

[15] = Clearance in Beagle dog at 1 mg/kg, iv or 4 mg/kg, po; assay type: ADME, organism-based, Canis lupus familiaris; conditions: in vivo; procedure, shortened: as §3
[16] = Half life in Beagle dog at 1 mg/kg, iv or 4 mg/kg, po; assay type: ADME, organism-based, Canis lupus familiaris; conditions: in vivo; procedure, shortened: as §3
[17] = AUC in Beagle dog at 4 mg/kg, po; assay type: ADME, organism-based, Canis lupus familiaris; parameters: dose 4 mg/kg, route oral; conditions: plasma; procedure, shortened: as §3
[18] = Drug level in plasma of C57BL/6 mouse at 10 mg/kg, po after 3 hrs; assay type: ADME, organism-based; parameters: dose 10 mg/kg, route oral
Procedure, shortened: (§4)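 Tissue distribution in C57BL/6 mice. A single oral dose of 10 mg/kg was given as a solution in EtOH/PEG400/water (10:50:40). Parent and its cis isomer were both measured, in μM, in plasma, liver, small intestine, adipose fat and skin at 3 h and 24 h.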

[19] = Drug level in liver of C57BL/6 mouse at 10 mg/kg, po after 3 hrs; assay type: ADME, organism-based; parameters: dose 10 mg/kg, route oral; conditions: read-out: Drug uptake; procedure, shortened: as §4
[20] = Drug level in adipose fat of C57BL/6 mouse at 10 mg/kg, po after 3 hrs; assay type: ADME, organism-based, Adipose tissue; parameters: dose 10 mg/kg, route oral; conditions: read-out: Drug uptake; procedure, shortened: as §4
[21] = Drug level in skin of C57BL/6 mouse at 10 mg/kg, po after 3 hrs; assay type: ADME, organism-based, Zone of skin; parameters: dose 10 mg/kg, route oral; conditions: read-out: Drug uptake; procedure, shortened: as §4
[22] = Drug level in liver of C57BL/6 mouse at 10 mg/kg, po after 24 hrs; assay type: ADME, organism-based; parameters: dose 10 mg/kg, route oral; conditions: read-out: Drug uptake; procedure, shortened: as §4
[23] = Drug level in adipose fat of C57BL/6 mouse at 10 mg/kg, po after 24 hrs; assay type: ADME, organism-based, Adipose tissue; parameters: dose 10 mg/kg, route oral; conditions: read-out: Drug uptake; procedure, shortened: as §4
Liver [24] = test: Drug level in liver of C57BL/6 mouse assessed as cis-4-((1-(5-(5-(trifluoromethyl)-1H-benzo[d]imidazol-2-yl)pyridin-2-yl)piperidin-4-yl)oxy)cyclohexanecarboxylic acid level at 10 mg/kg, po after 24 hrs; assay type: ADME, organism-based; parameters: dose 10 mg/kg, route oral; conditions: in vivo, read-out: Drug uptake; procedure, shortened: as §4
Liver [25] = test: Drug level in liver of C57BL/6 mouse assessed as cis-4-((1-(5-(5-(trifluoromethyl)-1H-benzo[d]imidazol-2-yl)pyridin-2-yl)piperidin-4-yl)oxy)cyclohexanecarboxylic acid level at 10 mg/kg, po after 3 hrs; assay type: ADME, organism-based; parameters: dose 10 mg/kg, route oral; conditions: in vivo, read-out: Drug uptake; procedure, shortened: as §4
Zone of skin = test: Drug level in skin of C57BL/6 mouse assessed as cis-4-((1-(5-(5-(trifluoromethyl)-1H-benzo[d]imidazol-2-yl)pyridin-2-yl)piperidin-4-yl)oxy)cyclohexanecarboxylic acid level at 10 mg/kg, po after 3 hrs; assay type: ADME, organism-based; parameters: dose 10 mg/kg, route oral; conditions: in vivo, read-out: Drug uptake; procedure, shortened: as §4

IC50 [1]: 0.023 µM | Ki (Adenosine receptor A2a): 4.6 µM | solubility [3]: 153 µM (≈ 74.7 µg/mL) | fraction unbound [4]: 0.09 | bioavailability [11]: 8% | clearance [12]: 5.82 mL/min/kg | Vd [13]: 0.19 L/kg | bioavailability [14]: 126% | clearance [15]: 88.9 mL/min/kg | half-life [16]: 1.16 h | AUC [17]: 1.94 µM·h | concentration at 3 h [18]: 324 nM | concentration at 3 h [19]: 21600 nM | concentration at 3 h [20]: 237 nM | concentration at 3 h [21]: 404 nM | concentration at 24 h [22]: 4020 nM | concentration at 24 h [23]: < 10 nM | concentration (Liver [24]): 672 nM | concentration (Liver [25]): 6910 nM | concentration (Zone of skin): 46 nM
Structure (SMILES): O=C(O)[C@H]1CC[C@H](OC2CCN(c3ccc(-c4nc5cc(C(F)(F)F)ccc5[nH]4)cn3)CC2)CC1
inhibition in vivo at 1 mg/kg (Rattus norvegicus): 80% | Ki [2]: 10 µM | concentration at 4 h [5]: 20 nM | concentration at 4 h [6]: 58 nM | Activity (Salmonella typhimurium [7]): Non-toxic | Activity (Salmonella typhimurium [8]): Non-toxic | Activity (Salmonella typhimurium [9]): Non-toxic | Activity (Salmonella typhimurium [10]): Non-toxic
